A selection: hits, their analogues and other compounds. The true share with any hit is near 3%.
DSG3 Ab inh = inhibitors of pemphigus antibody binding to DSG3, primary screen, biochemical, bead-based, flow cytometry, scFv-GFP | binding (percent of control), % at 10 µM | 0.48% of 310,000 active | DSG3-coupled beads, scFv-anti-DSG3-GFP binding; stronger effect = lower value | AID 588358, 2011 | Desmoglein-3 (Homo sapiens), P32926;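 active = binding more than 3 SD below its plate's average and above zero; inconclusive = below that plate limit but binding exactly zero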;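 also: hits lower antibody fragment binding to DSG3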
Target sequence (P32926 whole entry, looked up, the tested form may be a part): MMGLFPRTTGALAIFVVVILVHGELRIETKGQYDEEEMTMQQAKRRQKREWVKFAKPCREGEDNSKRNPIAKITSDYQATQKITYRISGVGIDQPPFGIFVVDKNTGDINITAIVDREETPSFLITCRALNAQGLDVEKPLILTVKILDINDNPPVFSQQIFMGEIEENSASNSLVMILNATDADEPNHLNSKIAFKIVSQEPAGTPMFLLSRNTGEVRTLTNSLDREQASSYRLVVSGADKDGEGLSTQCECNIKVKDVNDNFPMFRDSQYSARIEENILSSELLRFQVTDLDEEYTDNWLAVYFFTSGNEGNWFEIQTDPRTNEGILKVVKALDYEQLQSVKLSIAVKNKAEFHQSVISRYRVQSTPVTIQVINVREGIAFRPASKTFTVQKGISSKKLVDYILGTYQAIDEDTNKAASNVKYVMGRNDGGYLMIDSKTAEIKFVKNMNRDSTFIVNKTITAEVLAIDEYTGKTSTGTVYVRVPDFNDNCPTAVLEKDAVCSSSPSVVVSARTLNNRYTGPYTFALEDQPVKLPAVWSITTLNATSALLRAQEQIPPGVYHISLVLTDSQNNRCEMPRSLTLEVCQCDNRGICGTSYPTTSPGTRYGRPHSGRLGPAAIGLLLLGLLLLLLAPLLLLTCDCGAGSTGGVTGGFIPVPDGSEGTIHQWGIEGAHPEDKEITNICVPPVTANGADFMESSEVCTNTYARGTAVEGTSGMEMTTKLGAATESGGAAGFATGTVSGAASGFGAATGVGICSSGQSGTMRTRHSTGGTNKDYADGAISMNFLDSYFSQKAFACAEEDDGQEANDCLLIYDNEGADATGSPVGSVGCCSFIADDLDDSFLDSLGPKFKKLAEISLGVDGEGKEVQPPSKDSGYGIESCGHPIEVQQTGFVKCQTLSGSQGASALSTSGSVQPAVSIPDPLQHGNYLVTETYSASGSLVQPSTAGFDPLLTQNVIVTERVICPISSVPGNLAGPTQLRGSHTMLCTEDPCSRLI
Cardio protect = cardioprotection against H2O2-induced cell death, primary screen, uHTS, H9c2 cells, ATPLite luminescence; H9c2 cardiomyocytes, H2O2 injury protection, 2 h; protection from H2O2 cell death, % at 20 µM; 0.63% of 360,000 active; AID 588492, 2011;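 active = compounds giving at least 50% protection of heart cells from peroxide-induced death in the single-dose screen, raw or plate-pattern-corrected value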
SENP1 FRET inh = human SENP1 catalytic domain inhibitors, primary screen, biochemical, FRET, uHTS; recombinant SENP1 catalytic domain, CyPet-SUMO1-YPet FRET cleavage; inhibition, % at 10 µM; 0.21% of 360,000 active; AID 624204, 2012;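 active = inhibition at least 30% at 10 µM, raw YFP signal under a set limit, fluorescence ratio 0.5 to 1.5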
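Compound: 10 µM single point, 0.5% DMSO; Test system: hSENP1 catalytic domain, recombinant; Timing: 50 min reaction at room temperature; Technique: FRET, CFP and YFP emission; Control set: no-enzyme wells low, DMSO-plus-enzyme wells high control.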
HNF4A DNA FP = change in binding of human HNF4A to DNA, primary screen, biochemical, fluorescence polarization, FITC-DNA; 1 h; activity change, % at 10 µM; 0.3% of 360,000 active; AID 1224865, 2016; in the data active = activity change above about 30%, passing the limit was not always enough
Granule exo inh = LAMP-1 surface exposure blockers, TALL-104 cells – cell-based, flow cytometry, MLPCN library, primary screen. TALL-104 LAMP-1 surface exposure; cells stimulated with thapsigargin and PMA. inhibition, % at 10 µM. 0.66% of 360,000 active. AID 651702, 2012;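 active = inhibition above about 55%, limit read from the data; inconclusive = no clear call, values can overlap the other calls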
Myeloid diff 2 = induction of myeloid progenitor differentiation, primary screen, cell-based, flow cytometry, MLPCN library; ER-HoxA9 myeloid progenitors, lysozyme-GFP differentiation; calls only at 10 µM; 1% of 360,000 active; AID 624256, 2012;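 active = normalized GFP-positive differentiation at or above the plate's own cutoff, the solvent-only control mean plus 3 SD; inconclusive = no clear call, values can overlap the other calls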;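 also: cells exposed to compound for four days before flow analysis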
Each line names hits and unclear results; the compound was inactive in the other large screens.

CCOC(=O)C1=C(Cc2ccc(Cl)cc2)C(=O)c2ccccc2C1=O	Granule exo inh 93
C/C(=N/NC(=O)c1ccoc1C)c1cccc(NC(=O)C2CC2)c1	none
O=[N+]([O-])c1cc(C(F)(F)F)cc([N+](=O)[O-])c1NCCCN1CCOCC1	HNF4A DNA FP 62.3
N#Cc1c(NC(=O)c2ccccc2Cl)n(Cc2ccccc2)c2nc3ccccc3nc12	HNF4A DNA FP 73, Granule exo inh 104, Myeloid diff 2 active
O=C(Nc1ccc(F)c(F)c1)C1CCCN(S(=O)(=O)c2cccc3nonc23)C1 (centres undefined)	Myeloid diff 2 active (no result: DSG3 Ab inh)
COC(=O)c1ccc(CSc2nc3c(c(=O)n2-c2ccc(Br)cc2)SCC3)o1	Myeloid diff 2 active
CCOC(=O)C1(Cc2cccc(F)c2)CCN(Cc2cnn(CC)c2)CC1	none
O=C1/C(=C/c2ccncc2)SC(=S)N1Nc1ccccc1	Granule exo inh 61
O=C(C[n+]1cn(C(F)F)c2ccccc21)c1ccc(OC(F)F)cc1	none (no result: DSG3 Ab inh)
Cc1onc(-c2c(Cl)cccc2Cl)c1C(=O)N/N=C(\N)COc1ccc(Cl)cc1	Cardio protect 70
CCCCc1cc(=O)oc2cc(C)cc(OCC(=O)Nc3ccccn3)c12	DSG3 Ab inh 3.8
COc1cc2c(cc1OC)C(COc1ccc3c(C)cc(=O)oc3c1)N(C(=O)c1ccco1)CC2 (centres undefined)	Cardio protect 58 (no result: DSG3 Ab inh)
O=C(NCc1cccnc1)/C(=C\c1ccc(-c2ccc(Cl)c(Cl)c2)o1)S(=O)(=O)c1ccccc1	Granule exo inh 100.7 (no result: Myeloid diff 2)
CCN(CC)C(=O)c1[nH]cnc1C(=O)NCC(=O)OCc1ccccc1	Cardio protect 105
CC(C)CCC(CCNCc1ccccn1)c1ccc2c(c1)OCO2 (centres undefined)	Myeloid diff 2 active
Cc1c(O)ccc(/C(Cc2ccc3ccccc3n2)=N\N)c1O	Cardio protect 63, Myeloid diff 2 active
Cc1ccc(S(=O)(=O)Nc2cc(Cl)c(O)cc2C)cc1	none
N[C@@H](CO)c1nnc([C@H](Cc2ccc(O)cc2)NC(=O)C2CCNCC2)o1	none
CC1=C(C(=O)N(C(C)C)C(C)C)CC(CC(=O)NC(c2ccccc2)c2ccccc2)C(=O)N1Cc1ccc(C(C)(C)C)cc1 (centres undefined)	Myeloid diff 2 active (no result: DSG3 Ab inh)
Cc1ccc(-c2nc3sc(C(N)=O)c(N)c3c3c2CCCC3)cc1	none
Cc1cccc(NC(=O)CN(C)S(=O)(=O)c2ccc3c(c2)n(C)c(=O)c(=O)n3C)c1C	none (no result: DSG3 Ab inh)
O=C(/C=C/c1ccccc1)NC(=S)Nc1ccc(N2CCOCC2)cc1	DSG3 Ab inh 75.8
CC(C)(C)c1ccc(OCCCC(=O)Nc2ccc(S(N)(=O)=O)cc2)cc1	Myeloid diff 2 active
O=S1(=O)Cc2cc3ccccc3cc2C1	none
Cc1oc(-c2ccc(Cl)cc2)nc1CN1CCCC(C(=O)N2CCN(C(=O)c3ccco3)CC2)C1 (centres undefined)	Myeloid diff 2 active
Cc1ccc(C)c(NC(=O)c2cc(=O)c3ccccc3o2)c1	none
COc1cccc(C2CC(c3ccc(Br)cc3)=NN2C(=O)c2ccncc2)c1OC (centres undefined)	none
CC1CCN(C(=O)COC(=O)c2n[nH]c(=O)c3ccccc23)CC1	Cardio protect 62
Cc1ccc(-n2nc3c(N4CCC(C(=O)NCc5ccccc5C)CC4)nnc(C)c3c2C)cc1	Myeloid diff 2 inconclusive
Cc1ccc(NC(=O)c2ccc(CSc3nccc(C)n3)cc2)cc1	none
Cc1c(OCC(=O)NCC2CCC(C(=O)NCCCO)CC2)ccc2c(-c3ccccc3)cc(=O)oc12 (centres undefined)	none
COc1ccc(-n2c(NC(=O)c3ccco3)c(C#N)c3nc4ccccc4nc32)cc1	Myeloid diff 2 active
CCNCCC(CCC(C)C)c1ccc2c(c1)OCO2 (centres undefined)	none
CCCCCc1cc(=O)oc2c(C(CCN3CCCCC3)c3ccc4c(c3)OCO4)c(OC)cc(OC)c12 (centres undefined)	Myeloid diff 2 active
COc1ccc(NC(=O)c2cccc([N+](=O)[O-])c2)cc1	none
Nc1ccn([C@@H]2O[C@H](CNCc3ccc(-c4cc(C(F)(F)F)ccc4Cl)o3)[C@@H](O)[C@H]2O)c(=O)n1	none (no result: DSG3 Ab inh)
CC(C)(C)C(=O)/C=c1\s/c(=C\c2ccc(-c3ccc([N+](=O)[O-])cc3)o2)c(=O)n1CC(=O)NC(N)=O	Cardio protect 52, Granule exo inh 58, Myeloid diff 2 active
COc1ccc(Nc2nc(Cl)c(C=O)s2)cc1	HNF4A DNA FP 88, Myeloid diff 2 active
CCN(CC)c1ccc(C2C(C(=O)OC(C)C)C(=O)CC(C)(O)C2C(=O)OC(C)C)cc1 (centres undefined)	Cardio protect 74.9
CCCCN1C(=O)Cc2c1nc(N)c1c(N)nc(N(CCC)CCC)c(C#N)c21	Granule exo inh 71.6, Myeloid diff 2 active (no result: DSG3 Ab inh)
O=C1/C(=C/c2ccc(O)c(O)c2)SC(=S)N1Nc1ccccc1	SENP1 FRET inh 36, Myeloid diff 2 active
COc1cc(-c2cc(O)c(-c3ccc4ccccc4n3)c(=O)[nH]2)cc(OC)c1OC	Cardio protect 62 (no result: Myeloid diff 2)
CN(CC1CCCO1)S(=O)(=O)c1ccc(C(=O)Nc2nc(-c3ccccn3)cs2)cc1 (centres undefined)	Cardio protect 90
COc1ccc2cc3cc(C(=O)Nc4cc(OC)c(OC)c(OC)c4)oc3nc2c1	Cardio protect 57.7 (no result: DSG3 Ab inh)
COc1cccc(NC(=O)CN(C)C(=O)c2ccc(-n3cncn3)c([N+](=O)[O-])c2)c1	none (no result: DSG3 Ab inh)
COc1ccc(CN2C3CCC2CC(NC(=O)c2cc(OC)c(OC)c(OC)c2)C3)cc1 (centres undefined)	none
O=S1(=O)CCN2N=C(C34CC5CC(CC(C5)C3)C4)SC2=N1	none
Cc1cccc(-n2ncc3c2CCCC3NC(=O)CCc2cccnc2)c1C (centres undefined)	Myeloid diff 2 inconclusive
O=C(Oc1ccc(N(Cc2cccs2)C2=NS(=O)(=O)c3ccccc32)cc1)c1ccccc1Cl	Cardio protect 75
O=C(O)CN1C(=O)/C(=C\C(Br)=C\c2ccccc2)SC1=S	none
CC(=O)Nc1ccc(NC(=O)C(C)OC(=O)/C(C#N)=C/c2ccc(N(C)C)cc2)cc1 (centres undefined)	none
Cn1c(SCC(=O)NCc2ccccc2)nnc1-c1ccc(NC(=O)CCc2ccccc2)cc1	none
COc1cc(OC)c(NC(=O)c2csc(C)c2)cc1Cl	none
COc1ccc(C(=O)Oc2ccc3c(c2)OCO3)cc1OC	DSG3 Ab inh 21
Cc1ccc2nc(/C(C#N)=C\c3cc(C)n(-c4cccc([N+](=O)[O-])c4)c3C)[nH]c2c1	none

Screens: PubChem BioAssay, several laboratories
